From PubChem BioAssay
hERG protect – hERG (human) protection from proarrhythmic block | Q12809 | CHO-hERG, FluxOR thallium flux, dofetilide IC70 present | activation (rescue from dofetilide block), less the hit threshold, % at 10 µM | 310,000 compounds, 0.51% hits | AID 1511;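 active = activation above the mean of controls blocked by dofetilide plus 5 SD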;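 also: thallium influx through hERG after potassium depolarization seen as dye fluorescence rise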
Kir21 inh – Kir2.1 (mouse) channel inhibition; HEK293-Kir2.1, FluxOR thallium flux fluorescence; active compounds read low; P35561; B-score at 10 µM; 310,000 compounds, 0.85% hits; AID 1672;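 active = fluorescence ratio B-score at or below minus 3 SD of library scores, with starting-brightness B-score within 2 SD, cut at about -4.2 in these data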;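 also: channel flux triggered by added potassium and thallium sulfate stimulus; B-score of peak minus minimum fluorescence over baseline after thallium stimulus; more negative B-score means stronger Kir2.1 block with less thallium influx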
KCNK3 inh – human KCNK3 channel inhibition, primary screen | O14649 | CHO-KCNK3 thallium flux, FluxOR fluorescence; active compounds read low | B-score at 10 µM | 340,000 compounds, 0.84% hits | AID 602410;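 active = B-score under library mean minus 4 SD, starting fluorescence ratio at most library mean plus 5 SD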;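 also: more negative B-score means stronger inhibition of thallium flux through KCNK3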
KCNQ1 inh – human KCNQ1 channel inhibition; B-score at 10 µM; CHO-K1 KCNQ1, FluxOR thallium flux fluorescence; active compounds read high; 310,000 compounds, 1.3% hits;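 active = compounds whose thallium flux B-score, printed positive for inhibition, exceeds three library SD while starting fluorescence stays within three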;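 also: channel opened by potassium depolarization with thallium stimulus after 20 min compound exposure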
KCNQ1 act – potentiates or activates the human KCNQ1 potassium channel | P51787 | CHO-K1 KCNQ1, thallium flux FluxOR fluorescence; active compounds read high | B-score at 10 µM | 310,000 compounds, 0.35% hits | AID 2648;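 active = fluorescence ratio B-score, a plate-corrected score, at least three library SD, with initial intensity B-score within 5 SD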
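Material: CHO-K1 cells stably expressing KCNQ1. Medium: assay buffer for compound exposure, DMSO matched across wells. Reagent: K+/Tl+ depolarizing stimulus. Compound dosing: single-concentration screen. Times: 37 °C overnight plating, 90-min dark dye load, 20-min compound pretreatment. Technique: FluxOR Tl+ flux fluorescence.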
KCNK9 block – inhibitors of human KCNK9 two-pore domain potassium channel | 310,000 compounds, 1.2% hits | HEK293 KCNK9, FluxOR thallium flux fluorescence; active compounds read low | Q9NPC2 | B-score at 10 µM;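 active = ratio B-score over 3 SD below the library mean, with starting fluorescence within 5 SD of its mean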;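 also: negative B-score means less thallium flux so channel inhibition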
Large screens that a line does not name were inactive. This is a sample that favours compounds with a hit; in the whole collection about 3.8% have one here.

COc1ccccc1CNCC(O)(c1ccc(Cl)cc1)c1ccc(Cl)cc1	none
CCOc1ccc(-c2nonc2NC(=O)c2ccco2)cc1OCC	none
CC(C)(C)c1cc(NC(=O)Nc2ccc(Br)cc2Cl)no1	none
O=C(C[C@@H]1C/C=C\C[C@H](NC(=O)OCC2c3ccccc3-c3ccccc32)C(=O)OC[C@H]2CCCN2C1=O)NCCO	none (no result: hERG protect, Kir21 inh, KCNQ1 inh, KCNQ1 act, KCNK9 block)
CCCN=C1CC(C)(C)CC(=O)/C1=C(/O)CCCN1C(=O)c2ccccc2C1=O	none
COc1ccc(N2C3=C(CC4=C2CCCC4=O)C(=O)CCC3)cc1	KCNK9 block -6.6
CCOc1ccccc1C(=O)Nc1ccccc1O	KCNK9 block -6.7
CCNC(=S)NNC(=O)c1cccs1	none
CCn1c(SCC(=O)c2ccc3c(c2)OCCO3)nnc1-c1ccco1	none
COc1ccc(C(=O)n2nc(C)cc2Nc2ccccc2)cc1	KCNK9 block -7.4
COc1ccc2c(c1)sc1nc(=O)ccn12	none
NC(=O)c1ccc(C2SCC(=O)N2CCc2ccccc2)cc1 (stereo not drawn)	none (no result: hERG protect, Kir21 inh, KCNQ1 inh, KCNQ1 act, KCNK9 block)
O=C(Nc1ccccc1Cl)C(Cl)C(=O)c1ccccc1 (stereo not drawn)	none (no result: hERG protect, Kir21 inh, KCNQ1 inh, KCNQ1 act, KCNK9 block)
CC(=O)c1ccccc1OC(=O)c1ccc(-c2ccccc2)cc1	KCNK9 block -6.7
CC(=O)c1ccc(-c2cccc(-c3nc4ccccn4c3NC3CCCCC3)c2)cc1	KCNK9 block -7.66
O=S(=O)(C/C(=C/CO)S(=O)(=O)c1ccccc1)c1ccccc1	KCNQ1 inh 6
COCCn1c(C)cc(C(=O)COC(=O)c2ccc[nH]c2=O)c1C	none
Cc1ccccc1Oc1ncccc1C(=O)/C(C#N)=C/N(C)C	none
COc1ccc(-c2nn(-c3ccccc3)cc2C(=O)OCC(=O)c2ccc(C)c([N+](=O)[O-])c2)cc1	KCNQ1 inh 8
O=C(COC(=O)C1CCC(=O)N1)Nc1ccc(Oc2ccccc2)cc1 (stereo not drawn)	hERG protect 33
O=C1CCC(c2ccc(-n3ccnc3)cc2)=NN1	KCNQ1 act 33
Cc1ncc(CO)c(/C=N/NC(=S)Nc2ccc(Cl)c(Cl)c2)c1O	KCNQ1 inh 11
CCCCOC(=O)C[N+](C)(C)CCOC1CC2CCC1(C)C2(C)C (stereo not drawn)	KCNQ1 inh 7
Cc1nc(CN(C)C(=O)c2cc(COc3c(F)cccc3F)on2)cs1	none
COc1ccc(CCN(C)CC(O)COC(c2ccc(F)cc2)c2ccc(F)cc2)cc1OC (stereo not drawn)	none
N#CCCN(C(=O)COC(=O)c1cccc(S(=O)(=O)Nc2ccc([N+](=O)[O-])cc2)c1)c1ccccc1	none
O=C(NCCOc1ccccc1)c1cncc(Br)c1	none
CCOc1cc(CNCC(C)C)cc(Cl)c1OCc1ccccc1	Kir21 inh -13.6
O=C([O-])c1ccccc1-[n+]1c(-c2ccccc2)cc(-c2ccccc2)cc1-c1ccccc1	Kir21 inh -4.58
O=C(CCn1c(=O)c2ccccc2n(CC(=O)N2CCN(c3ccccc3)CC2)c1=O)NCc1ccco1	none
CC(=O)NC1CC2CCCC(C1)N2C(=O)Nc1ccccc1C (stereo not drawn)	none (no result: hERG protect, Kir21 inh, KCNQ1 inh, KCNQ1 act, KCNK9 block)
CC(C)N1CCc2c(sc(NC(=O)c3ccc4ccccc4c3)c2C(N)=O)C1	KCNK9 block -7.9
O=C(Nc1cccc(F)c1)c1cccc2c1C(=O)N(C1CCCCC1)C2	KCNK9 block -11
O=C(c1ccc(OCCN2CCCCC2)cc1)c1c(-c2ccc(O)cc2)sc2cc(O)ccc12	KCNQ1 inh 9
COc1ccc(C(=O)NC2(C(F)(F)F)N=C3SCCN3C2=O)cc1 (stereo not drawn)	none
Cc1cccc(C)c1NC(=S)N(C)CCc1ccccn1	none
Cc1ccc(CN(C)C(=O)c2cc(COc3ccc(F)cc3Cl)on2)o1	none
COC(=O)C1=C(C)N(Cc2ccccc2)C(=NCCCCO)N[C@H]1CCc1ccccc1	Kir21 inh -5.09
O=C(NNC(=O)c1ccc(O)cc1O)c1ccc(Cl)cc1	KCNQ1 inh 6
CC(NC(=O)C(c1ccccc1)c1ccccc1)c1ccccc1 (stereo not drawn)	none
COc1cc(CNC2CCCCCCC2)cc(Br)c1OCC#N	Kir21 inh -4.8
COc1cc(-c2csc(CCn3nc(C)cc3C)n2)cc(OC)c1OC	KCNK9 block -6.7
CCN1CCN(Cc2ccc(NC(=O)c3cc(NC(=O)C(=O)c4c[nH]c5ccccc45)cc(OC)c3)cc2C(F)(F)F)CC1	none
COc1ccccc1C1(CC(=O)O)CCOC(C(C)C)C1 (stereo not drawn)	none
Cc1ccccc1NC(=O)c1cccc2c1C(=O)N(C1CCCCC1)C2	none
O=C(c1cc2ccccc2oc1=O)N(Cc1ccco1)Cc1cccs1	none
COc1cc(CNCCO)cc(Cl)c1OCc1ccccc1Cl	Kir21 inh -7
CCCC(=O)c1ccc(-c2ccccc2)cc1	KCNK9 block -7.38
CN1C(=O)C2(OCC(C)([N+](=O)[O-])CO2)c2ccccc21 (stereo not drawn)	hERG protect 8.6
Cc1ccccc1OCC(=O)NC(=S)Nc1ccc2c3c(cccc13)CC2	none
Cc1c(C(=O)NCCSCc2ccc(Cl)cc2Cl)cccc1[N+](=O)[O-]	hERG protect 10.0
CCOC(=O)c1[nH]ncc1CN1CCCC(C(=O)c2cccc(OC(C)C)c2)C1 (stereo not drawn)	none
CCCN1C(=O)SC(CC(=O)Nc2ccccc2)C1=O (stereo not drawn)	hERG protect 8.6
COc1ccc(NC(=O)c2ccc(Cl)nc2)cc1S(=O)(=O)N1CCOCC1	none (no result: hERG protect, Kir21 inh, KCNQ1 inh, KCNQ1 act, KCNK9 block)
COC(=O)C1=C(C)N(Cc2ccccc2)C(=NCc2cccc(C(F)(F)F)c2)N[C@H]1c1cccc(F)c1	Kir21 inh -5.58
COc1ccc2nc(/N=C/c3c(C)[nH]n(-c4ccc(C)cc4)c3=O)sc2c1	hERG protect 10.2, KCNQ1 act 39
O=S(=O)(NCC1CCCO1)c1cc(Br)c(Br)s1 (stereo not drawn)	none (no result: hERG protect, Kir21 inh, KCNQ1 inh, KCNQ1 act, KCNK9 block)
O=C(CN1C(=O)NC(c2ccc(F)cc2)C1=O)NC1CCCCC1 (stereo not drawn)	none (no result: hERG protect, Kir21 inh, KCNQ1 inh, KCNQ1 act, KCNK9 block)
O=C(/C=C/c1cccc([N+](=O)[O-])c1)NCCSCc1c(Cl)cccc1Cl	none
Cn1c(SCC(=O)N2CCCCCC2)nnc1-c1ccco1	none
Cc1ncc(CO)c(/C=N/NC(=S)Nc2cccc(Cl)c2)c1O	KCNQ1 inh 6
Cc1ccc2c(c1)N(C(=O)CCC(=O)NCC(C)c1ccccc1)CC(C)O2 (stereo not drawn)	none
